Holding throughout (type): functional
A short description of experiment [1]: Cytotoxicity against human Hep2 cells. The conditions noted are these: HEp-2, read-out: ED50 (the source's name). Put shortly: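 H.Ep-2 cultures; ED50 taken as the concentration that holds growth of treated cells to 50% of untreated controls.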
Experiment [2] deals with L1210. Briefly: In-vivo antitumor activity against mouse L1210 cells at 100 mg/kg. An outline of the steps:
(§1)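 Leukemia L1210 in vivo; compound given as a single dose on day 1 only, with dose in mg/kg. Read-out is life span of treated versus control animals, expressed as T/C %.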

Experiment [3] has as its system L1210. Briefly: In-vivo antitumor activity against mouse L1210 cells at 25 mg/kg. Put shortly:
as §1

Experiment [4] has as its system L1210. Briefly: In-vivo antitumor activity against mouse L1210 cells at 200 mg/kg. An outline of the steps: as §1
Experiment [5] relates to L1210. The experiment can be described thus: Cytotoxicity against mouse L1210 cells. The conditions noted are these: read-out: ED50 (the source's name).

Where only a bound is given, the exact number is not on record here.

As for `CN(N=O)C(=O)N[C@H]1[C@@H](O)[C@H](n2cnc3c(N)ncnc32)O[C@@H]1CO`, the EC50 in experiment [1] is above 60 µM. In the experiment on L1210 [2], this compound returned a T/C of 123%.

`CNC(=O)N[C@H]1[C@@H](O)[C@H](n2cnc3c(N)nc(Cl)nc32)O[C@@H]1CO`: the EC50 in experiment [1] was above 50 µM.

Turning to `CNC(=O)N[C@H]1[C@@H](O)[C@H](n2cnc3c(N)ncnc32)O[C@@H]1CO`, the EC50 in experiment [1] was above 60 µM.

For `CNC(=O)N[C@H]1[C@@H](O)[C@H](n2ccc(N)nc2=O)O[C@@H]1CO`, in experiment [1], the EC50 was above 60 µM.

As for `CN(N=O)C(=O)N[C@H]1[C@@H](O)[C@H](n2cnc3c(N)nc(Cl)nc32)O[C@@H]1CO`, in experiment [1], the EC50 was above 50 µM.

Take `CN(N=O)C(=O)N[C@H]1[C@@H](O)[C@H](n2ccc(N)nc2=O)O[C@@H]1CO`: the T/C in the experiment with L1210 [3] is listed as 110%. Besides, in experiment [1], the EC50 was above 50 µM.

In the case of `CN(N=O)C(=O)N[C@H]1[C@@H](O)[C@H](n2ccc(=O)[nH]c2=O)O[C@@H]1CO`, the EC50 in experiment [1] was above 60 µM. Also, the T/C with L1210 [2] worked out at 122%.

For `CNC(=O)NC[C@H]1O[C@@H](n2cnc3c(N)ncnc32)[C@H](O)[C@@H]1O`, the EC50 in experiment [1] is above 60 µM. In the experiment on L1210 [4], the T/C stood at 98%.

With `CN(N=O)C(=O)NC[C@H]1O[C@@H](n2cnc3c(N)ncnc32)[C@H](O)[C@@H]1O`, the EC50 in experiment [1] turned out to be 40 µM. For the same compound, the T/C in the experiment with L1210 [4] worked out at 106%.

Turning to `CN(N=O)C(=O)NC[C@H]1O[C@@H](n2ccc(=O)[nH]c2=O)[C@H](O)[C@@H]1O`, in experiment [1], the EC50 was above 50 µM.

With `CN(N=O)C(=O)NC[C@H]1O[C@@H](n2ccc(N)nc2=O)[C@H](O)[C@@H]1O`, in experiment [1], the EC50 was above 50 µM.

Regarding `Cc1cn([C@H]2C[C@H](NC(=O)N(C)N=O)[C@@H](CO)O2)c(=O)[nH]c1=O`, the EC50 in the experiment on L1210 [5] stood at 1 µM.

Usually T/C stands for the ratio of treated to control.

(Values after ChEMBL document CHEMBL3244270, “Nitrosoureidonucleosides” (1979).)
